Assay results reported in ChEMBL document CHEMBL5724801, “EUbOPEN Chemogenomics Library - Multiplex” (2024).
“And” between values parts separate entries of the source, which are not always exact repeats. Equal entries are not always repeated. Non-standard residues stand in square brackets, D forms with d. Residues, ends and D or L forms follow the SMILES beside them.

What was measured:
[1] = test system: Fibroblast; experiment: Multiplex assay against human fibroblast; assay type: toxicity, cell-based
In short: (§1)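 Imaging took place on a CQ1 microscope at 37°C and 5% CO2 once compound had been added to live cells stained at seeding with Hoechst33342, BioTracker Green Microtubule Cytoskeleton Dye, MitoTracker Red and Annexin V Alexa Fluor 680. CellPathfinder machine-learning gating classed cells as Hoechst high-intensity objects or normal cells, classed normal cells as having healthy, pyknosed or fragmented nuclei, and classed pyknosed cells as mitotic or apoptotic. Tubulin, mitochondrial-mass and membrane-permeability phenotypes are per cents of the healthy-nucleus cells.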

[2] = test system: U2OS; experiment: Multiplex assay against U2OS; assay type: toxicity, cell-based; details: human; in short: as §1
[3] = 24 h, 1 µM, compound concentration 1 uM
[4] = 24 h, 10 µM, compound concentration 10 uM
[5] = 48 h, 1 µM, compound concentration 1 uM
[6] = 48 h, 10 µM, compound concentration 10 uM
[7] = 12 h, 1 µM, compound concentration 1 uM
[8] = 12 h, 10 µM, compound concentration 10 uM

CC(C)C[C@@H]1NC(=O)[C@@H](C(C)C)NC(=O)[C@@H]2CCCN2C(=O)[C@@H](CC(=O)O)NC(=O)[C@@H](Cc2c[nH]c3ccccc23)NC1=O [BQ-123] (cyclo(L[dW][dD]P[dV]))
Total Cell Count [1, 3]: 107 and 166 | Population Apoptotic (%) [1, 4]: 50% and 29% | Population Fragmented Nuclei (%) [1, 4]: 19% and 27% | Population Healthy Nuclei (%) [1, 4]: 64% and 50% | Population Hoechst High Intensity Objects (%) [1, 4]: 8% and 0% | Population Membrane Permeable-Phenotype (%) [1, 4]: 1% and 11% | Population Mitochondria Different-Phenotype (%) [1, 4]: 5% and 3% | Population Mitotic Cells (%) [1, 4]: 50% and 70% | Population Normal (%) [1, 4]: 91% and 99% | Population Pyknosed Nuclei (%) [1, 4]: 15% and 22% | Population Tubulin-Different-Phenotype (%) [1, 4]: 32% and 50% | Total Cell Count [1, 4]: 123 | Population Apoptotic (%) [1, 5]: 50% and 52% | Population Fragmented Nuclei (%) [1, 5]: 18% and 28% | Population Healthy Nuclei (%) [1, 5]: 70% and 56% | Population Hoechst High Intensity Objects (%) [1, 5]: 3% and 4% | Population Membrane Permeable-Phenotype (%) [1, 5]: 0% and 2% | Population Mitochondria Different-Phenotype (%) [1, 5]: 12% and 4% | Population Mitotic Cells (%) [1, 5]: 50% and 48% | Population Normal (%) [1, 5]: 96% and 95% | Population Pyknosed Nuclei (%) [1, 5]: 11% and 15% | Population Tubulin-Different-Phenotype (%) [1, 5]: 25% and 39% | Total Cell Count [1, 5]: 109 and 172 | Population Apoptotic (%) [1, 6]: 70% and 46% | Population Fragmented Nuclei (%) [1, 6]: 26% and 45% | Population Healthy Nuclei (%) [1, 6]: 59% and 42% | Population Hoechst High Intensity Objects (%) [1, 6]: 5% and 6% | Population Membrane Permeable-Phenotype (%) [1, 6]: 1% and 9% | Population Mitochondria Different-Phenotype (%) [1, 6]: 5% and 3% | Population Mitotic Cells (%) [1, 6]: 29% and 53% | Population Normal (%) [1, 6]: 94% and 93% | Population Pyknosed Nuclei (%) [1, 6]: 13% and 12% | Population Tubulin-Different-Phenotype (%) [1, 6]: 38% and 51% | Total Cell Count [1, 6]: 129 and 130 | Population Apoptotic (%) [2, 7]: 77% and 83% | Population Fragmented Nuclei (%) [2, 7]: 20% and 19% | Population Healthy Nuclei (%) [2, 7]: 69% and 75% | Population Hoechst High Intensity Objects (%) [2, 7]: 0% and 2% | Population Membrane Permeable-Phenotype (%) [2, 7]: 1% and 2% | Population Mitochondria Different-Phenotype (%) [2, 7]: 1% and 0% | Population Mitotic Cells (%) [2, 7]: 22% and 16% | Population Normal (%) [2, 7]: 99% and 97% | Population Pyknosed Nuclei (%) [2, 7]: 9% and 5% | Population Tubulin-Different-Phenotype (%) [2, 7]: 0% and 8% | Total Cell Count [2, 7]: 228 and 118 | Population Apoptotic (%) [2, 8]: 78% and 75% | Population Fragmented Nuclei (%) [2, 8]: 29% and 25% | Population Healthy Nuclei (%) [2, 8]: 65% and 70% | Population Hoechst High Intensity Objects (%) [2, 8]: 2% | Population Membrane Permeable-Phenotype (%) [2, 8]: 8% and 7% | Population Mitochondria Different-Phenotype (%) [2, 8]: 1% and 4% | Population Mitotic Cells (%) [2, 8]: 21% and 25% | Population Normal (%) [2, 8]: 97% | Population Pyknosed Nuclei (%) [2, 8]: 4% | Population Tubulin-Different-Phenotype (%) [2, 8]: 3% and 2% | Total Cell Count [2, 8]: 294 and 99 | Population Apoptotic (%) [2, 3]: 69% and 85% | Population Fragmented Nuclei (%) [2, 3]: 16% and 11% | Population Healthy Nuclei (%) [2, 3]: 75% and 77% | Population Hoechst High Intensity Objects (%) [2, 3]: 0% | Population Membrane Permeable-Phenotype (%) [2, 3]: 2% and 6% | Population Mitochondria Different-Phenotype (%) [2, 3]: 1% and 0% | Population Mitotic Cells (%) [2, 3]: 30% and 14% | Population Normal (%) [2, 3]: 99% | Population Pyknosed Nuclei (%) [2, 3]: 8% and 10% | Population Tubulin-Different-Phenotype (%) [2, 3]: 1% and 3% | Total Cell Count [2, 3]: 279 and 137 | Population Apoptotic (%) [2, 4]: 92% and 100% | Population Fragmented Nuclei (%) [2, 4]: 24% | Population Healthy Nuclei (%) [2, 4]: 67% and 74% | Population Hoechst High Intensity Objects (%) [2, 4]: 2% and 0% | Population Membrane Permeable-Phenotype (%) [2, 4]: 8% and 6% | Population Mitochondria Different-Phenotype (%) [2, 4]: 2% and 8% | Population Mitotic Cells (%) [2, 4]: 8% and 0% | Population Normal (%) [2, 4]: 97% and 99% | Population Pyknosed Nuclei (%) [2, 4]: 7% and 1% | Population Tubulin-Different-Phenotype (%) [2, 4]: 4% | Total Cell Count [2, 4]: 338 and 113 | Population Apoptotic (%) [2, 5]: 77% and 100% | Population Fragmented Nuclei (%) [2, 5]: 14% and 18% | Population Healthy Nuclei (%) [2, 5]: 79% and 70% | Population Hoechst High Intensity Objects (%) [2, 5]: 1% | Population Membrane Permeable-Phenotype (%) [2, 5]: 3% | Population Mitochondria Different-Phenotype (%) [2, 5]: 1% and 3% | Population Mitotic Cells (%) [2, 5]: 22% and 0% | Population Normal (%) [2, 5]: 98% | Population Pyknosed Nuclei (%) [2, 5]: 5% and 10% | Population Tubulin-Different-Phenotype (%) [2, 5]: 3% and 2% | Total Cell Count [2, 5]: 407 and 226 | Population Apoptotic (%) [2, 6]: 94% and 81% | Population Fragmented Nuclei (%) [2, 6]: 19% and 20% | Population Healthy Nuclei (%) [2, 6]: 70% and 66% | Population Hoechst High Intensity Objects (%) [2, 6]: 1% | Population Membrane Permeable-Phenotype (%) [2, 6]: 5% | Population Mitochondria Different-Phenotype (%) [2, 6]: 2% and 6% | Population Normal (%) [2, 6]: 98% | Population Pyknosed Nuclei (%) [2, 6]: 9% and 12% | Population Tubulin-Different-Phenotype (%) [2, 6]: 3% and 2%
